From ChEMBL document CHEMBL4190234, “Design, synthesis and anticancer activity of new monastrol analogues bearing 1,3,4-oxadiazole moiety” (Eur J Med Chem, 2017)

Legend:
Format in all cases: functional
HL-60(TB) = experiment: Growth inhibition of human HL-60(TB) cells at 10 uM incubated for 48 hrs by sulforhodamine B assay relative to control; details: HL-60, 48 h, read-out: GI
Summary of the method: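 Single dose of 10 µM in the NCI ~60-line panel. Cells grown in RPMI 1640 with 5% FBS and 2 mM L-glutamine, plated and pre-incubated 24 h, then exposed 48 h at 37°C under 5% CO2. Suspension cells fixed with TCA (16% final) and stained with sulforhodamine B, A515 read. Reported as percent growth versus untreated control and as GI%.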

SR = experiment: Growth inhibition of human SR cells at 10 uM incubated for 48 hrs by sulforhodamine B assay relative to control; details: read-out: GI
Summary of the method: (§1)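 NCI single-dose screen: cells grown in RPMI 1640 with 5% FBS and 2 mM L-glutamine, plated at 5,000–40,000 cells/well and preincubated 24 h at 37 °C, 5% CO2. Compounds taken from DMSO stock and tested at final 10 µM for 48 h. Cells fixed with TCA, stained with 0.4% SRB, absorbance read at 515 nm. Percentage growth calculated against untreated controls; controls held DMSO at the same dilution.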

HOP-62 = experiment: Growth inhibition of human HOP62 cells at 10 uM incubated for 48 hrs by sulforhodamine B assay relative to control; details: HOP-62, 48 h, read-out: GI
Summary of the method: (§2)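 Single-dose screen at 10 μM final: cells in RPMI 1640, 5% FBS, 2 mM L-glutamine, plated 5,000–40,000/well, preincubated 24 h at 37°C, 5% CO2; drug 48 h; adherent cells fixed with 10% TCA, suspension cells with 16% TCA; SRB stain, absorbance 515 nm; percentage growth versus untreated control, with time-zero plates.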

NCI-H322M = experiment: Growth inhibition of human NCI-H322M cells at 10 uM incubated for 48 hrs by sulforhodamine B assay relative to control; details: read-out: GI; summary of the method: as §2
NCI-H460 = experiment: Growth inhibition of human NCI-H460 cells at 10 uM incubated for 48 hrs by sulforhodamine B assay relative to control; details: NCI-H460, 48 h, read-out: GI; summary of the method: as §2
NCI-H522 = experiment: Growth inhibition of human NCI-H522 cells at 10 uM incubated for 48 hrs by sulforhodamine B assay relative to control; details: NCI-H522, 48 h, read-out: GI; summary of the method: as §2
HCT-116 = experiment: Growth inhibition of human HCT116 cells at 10 uM incubated for 48 hrs by sulforhodamine B assay relative to control; details: HCT-116, 48 h, read-out: GI; summary of the method: as §2
HCT-15 = experiment: Growth inhibition of human HCT15 cells at 10 uM incubated for 48 hrs by sulforhodamine B assay relative to control; details: HCT-15, 48 h, read-out: GI; summary of the method: as §2
KM12 = experiment: Growth inhibition of human KM12 cells at 10 uM incubated for 48 hrs by sulforhodamine B assay relative to control; details: KM12, 48 h, read-out: GI; summary of the method: as §2
SF-268 = experiment: Growth inhibition of human SF268 cells at 10 uM incubated for 48 hrs by sulforhodamine B assay relative to control; details: SF-268, 48 h, read-out: GI; summary of the method: as §1
SF-539 = experiment: Growth inhibition of human SF539 cells at 10 uM incubated for 48 hrs by sulforhodamine B assay relative to control; details: SF-539, 48 h, read-out: GI; summary of the method: as §1
SNB-75 = experiment: Growth inhibition of human SNB75 cells at 10 uM incubated for 48 hrs by sulforhodamine B assay relative to control; details: SNB-75, 48 h, read-out: GI; summary of the method: as §1
M14 = experiment: Growth inhibition of human M14 cells at 10 uM incubated for 48 hrs by sulforhodamine B assay relative to control; details: M14, 48 h, read-out: GI; summary of the method: as §2
SK-MEL-5 = experiment: Growth inhibition of human SK-MEL-5 cells at 10 uM incubated for 48 hrs by sulforhodamine B assay relative to control; details: SK-MEL-5, 48 h, read-out: GI; summary of the method: as §1
UACC-62 = experiment: Growth inhibition of human UACC62 cells at 10 uM incubated for 48 hrs by sulforhodamine B assay relative to control; details: UACC-62, 48 h, read-out: GI; summary of the method: as §1
IGROV-1 = experiment: Growth inhibition of human IGROV1 cells at 10 uM incubated for 48 hrs by sulforhodamine B assay relative to control; details: IGROV-1, 48 h, read-out: GI; summary of the method: as §2
OVCAR-3 = experiment: Growth inhibition of human OVCAR3 cells at 10 uM incubated for 48 hrs by sulforhodamine B assay relative to control; details: OVCAR-3, 48 h, read-out: GI; summary of the method: as §2
OVCAR-4 = experiment: Growth inhibition of human OVCAR4 cells at 10 uM incubated for 48 hrs by sulforhodamine B assay relative to control; details: OVCAR-4, 48 h, read-out: GI; summary of the method: as §2
NCI/ADR-RES = experiment: Growth inhibition of human NCI/ADR-RES cells at 10 uM incubated for 48 hrs by sulforhodamine B assay relative to control; details: read-out: GI; summary of the method: as §2
SK-OV-3 = experiment: Growth inhibition of human SKOV3 cells at 10 uM incubated for 48 hrs by sulforhodamine B assay relative to control; details: SK-OV-3, 48 h, read-out: GI; summary of the method: as §1
786-0 = experiment: Growth inhibition of human 786-0 cells at 10 uM incubated for 48 hrs by sulforhodamine B assay relative to control; details: 786-0, 48 h, read-out: GI; summary of the method: as §2
A498 = experiment: Growth inhibition of human A498 cells at 10 uM incubated for 48 hrs by sulforhodamine B assay relative to control; details: A498, 48 h, read-out: GI; summary of the method: as §2
ACHN = experiment: Growth inhibition of human ACHN cells at 10 uM incubated for 48 hrs by sulforhodamine B assay relative to control; details: read-out: GI; summary of the method: as §2
RXF 393 = experiment: Growth inhibition of human RXF393 cells at 10 uM incubated for 48 hrs by sulforhodamine B assay relative to control; details: RXF 393, 48 h, read-out: GI; summary of the method: as §2
SN12C = experiment: Growth inhibition of human SN12C cells at 10 uM incubated for 48 hrs by sulforhodamine B assay relative to control; details: read-out: GI; summary of the method: as §1
MCF7 = experiment: Growth inhibition of human MCF7 cells at 10 uM incubated for 48 hrs by sulforhodamine B assay relative to control; details: MCF7, 48 h, read-out: GI; summary of the method: as §2
MDA-MB-231 = experiment: Growth inhibition of human MDA-MB-231 cells at 10 uM incubated for 48 hrs by sulforhodamine B assay relative to control; details: MDA-MB-231, 48 h, read-out: GI; summary of the method: as §2
BT-549 = experiment: Growth inhibition of human BT549 cells at 10 uM incubated for 48 hrs by sulforhodamine B assay relative to control; details: BT-549, 48 h, read-out: GI; summary of the method: as §2
T47D = experiment: Growth inhibition of human T47D cells at 10 uM incubated for 48 hrs by sulforhodamine B assay relative to control; details: read-out: GI; summary of the method: as §1
MDA-MB-468 = experiment: Growth inhibition of human MDA-MB-468 cells at 10 uM incubated for 48 hrs by sulforhodamine B assay relative to control; details: MDA-MB-468, 48 h, read-out: GI; summary of the method: as §2

Row | SMILES | inhibition of growth at 10 µM (HL-60(TB)) [%] | inhibition of growth at 10 µM (SR) [%] | inhibition of growth at 10 µM (HOP-62) [%] | inhibition of growth at 10 µM (NCI-H322M) [%] | inhibition of growth at 10 µM (NCI-H460) [%] | inhibition of growth at 10 µM (NCI-H522) [%] | inhibition of growth at 10 µM (HCT-116) [%] | inhibition of growth at 10 µM (HCT-15) [%] | inhibition of growth at 10 µM (KM12) [%] | inhibition of growth at 10 µM (SF-268) [%] | inhibition of growth at 10 µM (SF-539) [%] | inhibition of growth at 10 µM (SNB-75) [%] | inhibition of growth at 10 µM (M14) [%] | inhibition of growth at 10 µM (SK-MEL-5) [%] | inhibition of growth at 10 µM (UACC-62) [%] | inhibition of growth at 10 µM (IGROV-1) [%] | inhibition of growth at 10 µM (OVCAR-3) [%] | inhibition of growth at 10 µM (OVCAR-4) [%] | inhibition of growth at 10 µM (NCI/ADR-RES) [%] | inhibition of growth at 10 µM (SK-OV-3) [%] | other results
1 | COc1ccc(-c2nnc(CSC3=NC(c4ccc(F)cc4)C(C(C)=O)=C(C)N3)o2)cc1 (stereo not given) | 15.2 | 13.3 | 19.4 | < 10 | < 10 | 18 | < 10 | < 10 | < 10 | < 10 | < 10 | 17.3 | 13.4 | < 10 | 10.8 | < 10 | < 10 | 12.2 | < 10 | 18.3 | inhibition of growth at 10 µM (786-0): < 10%; inhibition of growth at 10 µM (A498): < 10%; inhibition of growth at 10 µM (ACHN): < 10%; inhibition of growth at 10 µM (RXF 393): < 10%; inhibition of growth at 10 µM (SN12C): < 10%; inhibition of growth at 10 µM (MCF7): 10.5%; inhibition of growth at 10 µM (MDA-MB-231): 14.4%; inhibition of growth at 10 µM (BT-549): < 10%; inhibition of growth at 10 µM (T47D): 28.9%; inhibition of growth at 10 µM (MDA-MB-468): < 10%
2 | CC(=O)C1=C(C)NC(SCc2nnc(-c3ccc(C)cc3)o2)=NC1c1ccc(F)cc1 (stereo not given) | 19.2 | 19.1 | < 10 | < 10 | < 10 | 14.1 | < 10 | < 10 | < 10 | < 10 | < 10 | < 10 | < 10 | < 10 | 15.4 | 11 | < 10 | < 10 | < 10 | < 10 | inhibition of growth at 10 µM (786-0): 15.4%; inhibition of growth at 10 µM (A498): < 10%; inhibition of growth at 10 µM (ACHN): < 10%; inhibition of growth at 10 µM (RXF 393): < 10%; inhibition of growth at 10 µM (SN12C): < 10%; inhibition of growth at 10 µM (MCF7): < 10%; inhibition of growth at 10 µM (MDA-MB-231): < 10%; inhibition of growth at 10 µM (BT-549): 13.9%; inhibition of growth at 10 µM (T47D): 25.6%; inhibition of growth at 10 µM (MDA-MB-468): < 10%
3 | CC(=O)C1=C(C)NC(SCc2nnc(-c3ccc(Cl)cc3)o2)=NC1c1ccc(Cl)cc1 (stereo not given) | 40.3 | 37.8 | 11.6 | 12 | < 10 | 20.9 | 25.8 | 11 | < 10 | < 10 | < 10 | 28.1 | < 10 | < 10 | 27.7 | 23.4 | < 10 | < 10 | < 10 | < 10 | inhibition of growth at 10 µM (786-0): 12.6%; inhibition of growth at 10 µM (A498): < 10%; inhibition of growth at 10 µM (ACHN): 13.5%; inhibition of growth at 10 µM (RXF 393): < 10%; inhibition of growth at 10 µM (SN12C): 13%; inhibition of growth at 10 µM (MCF7): 16.4%; inhibition of growth at 10 µM (MDA-MB-231): 27%; inhibition of growth at 10 µM (BT-549): 15.1%; inhibition of growth at 10 µM (T47D): 39.5%; inhibition of growth at 10 µM (MDA-MB-468): 10.8%
